Runt-CBFb FRET – Runt domain-CBFb interaction inhibition; 0.46% of 220,000 active; Q01196+Q13951; Cerulean-Runt/Venus-CBFb FRET ratio 530/480, 1 h; AID 1496; inhibition, % at 20 µM;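 active = inhibition over about 50% at 20 µM in the single-dose screen, limit read from the data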;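 also: 0% = DMSO wells and 100% = excess unlabeled CBFb competitor control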
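test system = Cerulean-Runt domain fusion protein, energy donor | probe or stimulus = Venus-CBFb binding partner, 100 nM | incubation = two 1 h room-temperature incubations shielded from light | detection = fluorescence energy transfer, 422 nm excitation, 530/480 nm emission | measure = loss of energy transfer signal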
proKLK7 act – proKLK7 (human) activation, primary screen; purified proKLK7, EDANS-DABCYL substrate fluorescence; 100% is mature enzyme control, 0% vehicle; activation, % at 7 µM; AID 652039; 0.9% of 370,000 active; P49862;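 active = activation above the mean of all tested compounds plus 3 SD, computed per campaign excluding outliers beyond control limits, cut at about 13% in these data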
RanGTP-Imp inh – disruptors of Ran-importin-beta complex formation – biochemical, FRET, CFP-Ran, YFP-importin-beta, homogeneous, primary screen; cell-free CFP-Ran/YFP-importin-beta FRET ratio; 1.1% of 300,000 active; inhibition, % (test concentration not listed);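 active = more than half of the replicate wells show a fall in the fluorescence ratio signal beyond about 16%, limit read from the data, passing the limit was not always enough; inconclusive = exactly half of the replicate wells pass the set limit; inactive = fewer than half of replicates pass the limit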;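 also: 0% = DMSO wells and 100% = Ran loaded with GDP instead of GTP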
MEX-5 binding – C. elegans MEX-5 TCR-2 RNA binding activity; MEX-5/FITC-TCR2 RNA binding, fluorescence polarization; hits give low values; activity score (negative = inhibition of binding), % at 10 µM; 0.38% of 300,000 active; Q9XUB2; AID 1832;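 active = inhibition past about -25% in most replicates, and total fluorescence under double the plate's negative control median, limit read from the data; inconclusive = replicates evenly split on the limit, or fluorescence at least double controls; inactive = too little inhibition in most replicates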;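 also: 0% = DMSO and -100% = 5 µM competing unlabeled TCR2 RNA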
Target sequence (Q9XUB2 whole entry, looked up): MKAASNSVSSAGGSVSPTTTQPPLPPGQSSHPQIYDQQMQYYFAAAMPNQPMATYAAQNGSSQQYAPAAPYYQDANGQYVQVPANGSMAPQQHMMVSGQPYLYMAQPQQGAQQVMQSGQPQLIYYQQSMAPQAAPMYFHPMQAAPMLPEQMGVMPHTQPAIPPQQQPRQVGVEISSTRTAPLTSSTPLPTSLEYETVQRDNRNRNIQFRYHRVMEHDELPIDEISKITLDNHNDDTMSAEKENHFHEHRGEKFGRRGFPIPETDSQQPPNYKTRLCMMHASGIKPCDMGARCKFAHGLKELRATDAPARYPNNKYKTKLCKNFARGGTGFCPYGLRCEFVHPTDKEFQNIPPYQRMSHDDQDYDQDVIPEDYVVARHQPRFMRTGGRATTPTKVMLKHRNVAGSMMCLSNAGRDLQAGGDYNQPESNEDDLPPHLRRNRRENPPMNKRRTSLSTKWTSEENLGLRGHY
Runt-SMMHC FRET – inhibitors of human RUNX1 Runt domain binding to CBFb-SMMHC; inhibition, % at 20 µM; Cerulean-Runt/Venus-CBFb-SMMHC FRET ratio 530/480, 1 h; 0.74% of 220,000 active;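 active = mean inhibition across duplicate retests at 20 µM reaching about 50%, limit read from the data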;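 also: 0% = DMSO wells and 100% = wells with excess untagged CBFb-SMMHC; inhibitors lower the FRET ratio by blocking Runt binding to CBFb-SMMHC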
proKLK7 act conf – confirmation of human kallikrein-7 zymogen activators; shares compounds with proKLK7 act; purified proKLK7, EDANS-DABCYL substrate fluorescence; scaled: vehicle 0, mature enzyme 100; activation, % at 7 µM; 68% of 3,200 active; AID 686949;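 active = activation, as change over the incubation, above the mean of all tested compounds plus 3 SD, cut at about 13% in these data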
EDANS-DABCYL int – optically interferes with EDANS-DABCYL signal, flagging KLK7 hits; shares compounds with proKLK7 act; 80% of 3,200 active; EDANS-DABCYL substrate fluorescence interference, no enzyme, 4 h; solvent 0%, active enzyme control 100%; activation, % at 7 µM;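 active = activation above the all-compound mean plus 3 SD, ignoring values outside control-based bounds, cut at about 4.8% in these data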;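 also: value is the 4 h activation minus the activation read at time zero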
K7 EDANS ctr – EDANS fluorescence interference in dose response, no enzyme; EC50, µM; EDANS-DABCYL peptide fluorescence interference; AID 720493; shares compounds with proKLK7 act; 20% of 250 active;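 active = compounds that raise the fluorescence signal in this interference counterscreen, with EC50 at or below 10 µM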;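 also: intact quenched peptide substrate alone read at 355 nm excitation and 520 nm emission; signal is fluorescence gain from T0 to T4 after four hours at room temperature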
* = called active by the depositor. This is a sample that favours compounds with a hit; in the whole collection about 2.1% have one here.

For C=C(C)Cn1c2ccc(NC(=O)NCc3ccccc3)cc2c(=O)n1C the results were proKLK7 act 28*, proKLK7 act conf 32*, EDANS-DABCYL int 26* and K7 EDANS ctr >70.
COCCNc1cc(C)nc2c3c(C)cc(C)nc3nn12 was read as Runt-CBFb FRET 33, proKLK7 act 81*, RanGTP-Imp inh 50*, MEX-5 binding 1, Runt-SMMHC FRET 73*, proKLK7 act conf 70* and EDANS-DABCYL int 63*.
Screening O=C(c1cc2ccccc2o1)c1cccs1 returned Runt-CBFb FRET 34, proKLK7 act -1, RanGTP-Imp inh 0, MEX-5 binding -4 and Runt-SMMHC FRET 0.
CCN1CCN(c2cc(C)c3cc(NC(=S)N4CC(C)CC(C)C4)ccc3n2)CC1 (centres undefined) was read as Runt-CBFb FRET 4, proKLK7 act 14*, RanGTP-Imp inh 3, MEX-5 binding 2, Runt-SMMHC FRET 4, proKLK7 act conf 2 and EDANS-DABCYL int 4.
`CCN1CCN(c2cc(C)c3cc(NC(=O)c4ccc(C)c(C)c4)ccc3n2)CC1` gave proKLK7 act 29*, RanGTP-Imp inh -4, MEX-5 binding 0, proKLK7 act conf 30*, EDANS-DABCYL int 24* and K7 EDANS ctr inactive.
For COc1ccccc1-c1coc2c(CN3CCOCC3)c(O)ccc2c1=O the results were proKLK7 act 159*, RanGTP-Imp inh 1, MEX-5 binding 1, proKLK7 act conf 66* and EDANS-DABCYL int 58*.
For COc1cc(-c2cc(C(=O)Nc3ccc(O)cc3)c3ccccc3n2)cc(OC)c1OC the results were Runt-CBFb FRET 17, proKLK7 act 0, RanGTP-Imp inh 1, MEX-5 binding -1 and Runt-SMMHC FRET -1.
For Cc1cccc(Nc2nnc(SCC(=O)NC(=O)CN3CCCC3=O)s2)c1 the results were proKLK7 act 0.
O=c1oc2c(CN3CCN(CCO)CC3)c(O)ccc2cc1-c1ccccn1 was read as Runt-CBFb FRET 11, proKLK7 act 60*, RanGTP-Imp inh 156*, MEX-5 binding -4, Runt-SMMHC FRET 80*, proKLK7 act conf 70* and EDANS-DABCYL int 82*.
CC(C)CC1=NN2C(=N)/C(=C\c3coc4ccccc4c3=O)C(=O)N=C2S1 was read as Runt-CBFb FRET -50, proKLK7 act 24*, RanGTP-Imp inh -28, MEX-5 binding inconclusive, Runt-SMMHC FRET -65, proKLK7 act conf 24* and EDANS-DABCYL int 23*.
Screening O=C1c2ccccc2NC(c2cccnc2)N1c1ccccc1F (centres undefined) returned Runt-CBFb FRET 5, proKLK7 act 23*, RanGTP-Imp inh 0, MEX-5 binding 2, Runt-SMMHC FRET 6, proKLK7 act conf 40* and EDANS-DABCYL int 32*.
Screening NC1=NC2(CCCCCC2)n2c(nc3ccccc32)N1 returned proKLK7 act 0, RanGTP-Imp inh 0, MEX-5 binding 4 and Runt-SMMHC FRET 4.
`CCOC(=O)c1[nH]c2cc(OC)c(OC)cc2c1NC(=O)CCN1CCSCC1` gave Runt-CBFb FRET 0, proKLK7 act 16*, RanGTP-Imp inh -4, MEX-5 binding -1, Runt-SMMHC FRET -5, proKLK7 act conf 12 and EDANS-DABCYL int 8.7*.
Screening CCC(C)C(NS(=O)(=O)c1ccc(C)cc1)C(=O)Oc1ccc2c3c(c(=O)oc2c1)CCC3 (centres undefined) returned Runt-CBFb FRET -4, proKLK7 act 21*, RanGTP-Imp inh -2, MEX-5 binding -1, Runt-SMMHC FRET 5, proKLK7 act conf 43*, EDANS-DABCYL int 37* and K7 EDANS ctr >70.
Cc1cc(C)[n+](-c2ccc(F)cc2)c2[nH]c(=O)[nH]c(=O)c12 was read as Runt-CBFb FRET 4, proKLK7 act 38*, RanGTP-Imp inh 3, MEX-5 binding 0, Runt-SMMHC FRET 7, proKLK7 act conf 63* and EDANS-DABCYL int 68*.
For NNC(=O)c1ccc(Cn2cc(Cl)cn2)o1 the results were Runt-CBFb FRET -1, proKLK7 act 0, RanGTP-Imp inh 2, MEX-5 binding -1 and Runt-SMMHC FRET -2.
`CCC(C)[C@@H](C(=O)OC)N(Cc1cn(Cc2ccccc2)nn1)S(=O)(=O)c1ccccc1Br` (some centres undefined) gave proKLK7 act 0.
For C=CCn1c(=N)c(C(=O)NCCCOC)cc2c(=O)n3ccccc3nc21 the results were Runt-CBFb FRET 9, proKLK7 act 136*, RanGTP-Imp inh 175*, MEX-5 binding 1, Runt-SMMHC FRET 82*, proKLK7 act conf 57* and EDANS-DABCYL int 67*.
For Cc1cc2oc(=O)cc(CN3CCCC3)c2cc1C the results were proKLK7 act 1.
CCC(CC)C(=O)Nc1ccc(-c2cn3cccnc3n2)cc1 was read as proKLK7 act 61*, RanGTP-Imp inh -1, MEX-5 binding 2, proKLK7 act conf 66* and EDANS-DABCYL int 64*.
`Cc1cc(NCCN2CCOCC2)n2c(nc3ccccc32)c1C#N` gave Runt-CBFb FRET 12, proKLK7 act 16*, RanGTP-Imp inh 5, MEX-5 binding -1, Runt-SMMHC FRET 31, proKLK7 act conf -97 and EDANS-DABCYL int -170.
`O=C1c2ccccc2NC(c2cccs2)N1NS(=O)(=O)c1ccccc1` (centres undefined) gave Runt-CBFb FRET 0, proKLK7 act 36*, RanGTP-Imp inh 1, MEX-5 binding 2, Runt-SMMHC FRET 2, proKLK7 act conf 5 and EDANS-DABCYL int 4.5*.
For Cc1cc2c(nc1C)CCCN2Cc1ccccn1 the results were proKLK7 act 15*, proKLK7 act conf -4 and EDANS-DABCYL int -7.
Screening Clc1ccc2c(-c3ccccc3)nc(-c3cccs3)nc2c1 returned proKLK7 act 0.
Screening CCOC(=O)/C(C#N)=C1\C(=O)N(Cc2ccccc2)c2ccccc21 returned Runt-CBFb FRET 5, proKLK7 act 0, RanGTP-Imp inh 1, MEX-5 binding 0 and Runt-SMMHC FRET 11.
For O=C(Nc1cccs1)NC1CCCC1 the results were Runt-CBFb FRET 0, proKLK7 act 0, RanGTP-Imp inh 2, MEX-5 binding 0 and Runt-SMMHC FRET -19.
